Data from paper PMC13077713 (Journal of medicinal chemistry, 2025).
Where “and” joins values, the source holds several entries; their conditions need not be identical. Equal entries are not always repeated. Where two headings read alike, the source gives them in different places.

Experiments:
[1] = Cytotoxicity, CellTiter 96 cell proliferation assay, Vero cells; format: cell-based, African green monkey; settings: African green monkey, Vero kidney cells
[2] = tested on: HBV DNA production in HepAD38 cells; test: Anti-HBV activity; format: cell-based, Hepatitis B virus (HBV); settings: for times less potent than GLP-26: HepAD38 vs GLP-26
[3] = Cytotoxicity, CellTiter 96 cell proliferation assay, HepG2 cells; format: cell-based, human; settings: human, HepG2 hepatocellular carcinoma cells
[4] = Cytotoxicity, CellTiter 96 cell proliferation assay, PBM cells; format: cell-based, human; settings: human, peripheral blood mononuclear (PBM) cells
[5] = Cytotoxicity, CellTiter 96 cell proliferation assay, CEM cells; format: cell-based, human; settings: human, CEM T lymphoblast cells
[6] = tested on: African green monkey kidney (Vero) cells; test: Cytotoxicity, CellTiter 96 cell proliferation assay, Vero cells; format: cell-based; settings: read-out: Cytotoxicity, CC50 Vero; Vero cells
[7] = tested on: human hepatocellular carcinoma (HepG2) cells; test: Cytotoxicity, CellTiter 96 cell proliferation assay, HepG2 cells; format: cell-based; settings: read-out: Cytotoxicity, CC50 HepG2; HepG2 cells
[8] = tested on: human peripheral blood mononuclear (PBM) cells; test: Cytotoxicity, CellTiter 96 cell proliferation assay, PBM cells; format: cell-based; settings: read-out: Cytotoxicity, CC50 PBM; PBM cells
[9] = tested on: human T lymphoblast (CEM) cells; test: Cytotoxicity, CellTiter 96 cell proliferation assay, CEM cells; format: cell-based; settings: read-out: Cytotoxicity, CC50 CEM; CEM cells
Cp149 dimers [10] = target: T1, Cp149 dimers (Hepatitis B virus genotype D subtype ayw, UniProt P03146); settings: for Rgw (mean radius of gyration, plateau) / 〈N〉w∞ (mean aggregation number at equilibrium) / Associated timescale of Rgw / Associated timescale of 〈N〉w: ρ = 3, 30 μM subunits, 200 mM ammonium acetate; for Rgw (mean radius of gyration, plateau): 37°C, ρ = 0: 176 ± 6 Å; for 〈N〉w∞ (mean aggregation number at equilibrium): ρ = 0: 156 ± 6; for Associated timescale of Rgw: ρ = 0: 237 ± 62 ms; for Associated timescale of 〈N〉w: ρ = 0: 699 ± 138 ms
Cp149 dimers [11] = target: T1, Cp149 dimers; test: Static SAXS of Cp149 capsid assembly in the presence of CAM; format: biochemical, Hepatitis B virus (HBV); settings: ρ = 3, undiluted sample, 30 μM dimers; 1.54 cm^−1 without CAM
Cp149 dimers [12] = target: T1, Cp149 dimers; test: Mass photometry of Cp149 capsid assembly in the presence of CAM; format: biochemical, Hepatitis B virus (HBV); settings: ρ = 3, assembled at 30 μM subunits, diluted to 0.18 μM; 57% without CAM
[13] = target: preassembled HBV capsids (Cp149 protein) (Hepatitis B virus genotype D subtype ayw, UniProt P03146); settings: 20 μM CAM
Cp149 dimers [14] = target: T1, Cp149 dimers; test: Cryo-electron microscopy classification of Cp149 capsids assembled with CAM; format: biochemical, Hepatitis B virus (HBV); settings: ρ = 3 (90 μM), 30 μM Cp149
Procedure, shortened: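 Cp149 was expressed in E. coli BL21 and purified as capsids. These were dissociated with 3 M urea and taken to subunits by SEC. Assembly was triggered manually by mixing 30 μM (1 mg/ml) dimers in 1 mM DTT, 20 mM Tris-HCl pH 7.5 with 200 mM ammonium acetate, with or without 90 μM CAM (ρ = 3). Samples were concentrated 11-fold, imaged by cryo-EM, and particles 2D-classified.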

[15] = Hepatitis B virus, HePAD38, read-out: Anti-HBV activity EC50
[16] = Hepatitis B virus, HePAD38, read-out: Anti-HBV activity EC90
[17] = read-out: Anti-HBV activity EC50, HBV DNA production, HepAD38 cells
[18] = read-out: Anti-HBV activity EC90, HBV DNA production, HepAD38 cells

T1 sequence (P03146 1-149): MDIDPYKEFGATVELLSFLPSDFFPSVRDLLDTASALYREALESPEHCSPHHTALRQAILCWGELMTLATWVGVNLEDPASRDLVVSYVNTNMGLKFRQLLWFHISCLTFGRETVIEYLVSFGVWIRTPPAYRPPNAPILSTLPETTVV
preassembled HBV capsids (Cp149 protein), sequence (P03146 1-149): as above

Compound | CC50 [6] [µM] | EC50 [2, 17] [µM] | EC90 [2, 18] [µM] | CC50 [7] [µM] | CC50 [8] [µM] | CC50 [9] [µM] | also measured
CCCCCCCCCCCCn1cc(CNC(=O)C(=O)c2c(C)c(C(=O)Nc3ccc(F)c(F)c3)n(C)c2C)nn1 [Compound 10, N-(3,4-difluorophenyl)-4-(2-(((1-dodecyl-1H-1,2,3-triazol-4-yl)methyl)amino)-2-oxoacetyl)-1,3,5-trimethyl-1H-pyrrole-2-carboxamide] | – | – | – | – | – | – | CC50 [1]: 10.4 ± 9 µM; EC50 [2, 15]: 0.307 ± 0.153 µM; EC90 [2, 16]: 0.97 ± 0.13 µM; CC50 [3]: 30.5 ± 25.6 µM; CC50 [4]: 1.6 ± 0.6 µM; CC50 [5]: 9.9 ± 4.6 µM
Cc1c(C(=O)C(=O)NCc2cn(CCCCCCn3cc(CNC(=O)C(=O)c4c(C)c(C(=O)Nc5ccc(F)c(F)c5)n(C)c4C)nn3)nn2)c(C)n(C)c1C(=O)Nc1ccc(F)c(F)c1 [Compound 6a, 4,4’-(2,2’-(((Hexane-1,6-diylbis(1H-1,2,3-triazole-1,4-diyl))bis(methylene))bis(azanediyl))bis(2-oxoacetyl))bis(N-(3,4-difluorophenyl)-1,3,5-trimethyl-1H-pyrrole-2-carboxamide)] | > 100 | 0.285 ± 0.021 | > 10 | > 100 | > 100 | > 100 | –
Cc1c(C(=O)C(=O)NCc2cn(CCCCCCCCn3cc(CNC(=O)C(=O)c4c(C)c(C(=O)Nc5ccc(F)c(F)c5)n(C)c4C)nn3)nn2)c(C)n(C)c1C(=O)Nc1ccc(F)c(F)c1 [Compound 6b, 4,4’-(2,2’-(((Octane-1,8-diylbis(1H-1,2,3-triazole-1,4-diyl))bis(methylene))bis(azanediyl))bis(2-oxoacetyl))bis(N-(3,4-difluorophenyl)-1,3,5-trimethyl-1H-pyrrole-2-carboxamide)] | > 100 | 0.438 ± 0.211 | 5.52 | > 100 | > 100 | > 100 | –
Cc1c(C(=O)C(=O)NCc2cn(CCCCCCCCCCCCCCCCn3cc(CNC(=O)C(=O)c4c(C)c(C(=O)Nc5ccc(F)c(F)c5)n(C)c4C)nn3)nn2)c(C)n(C)c1C(=O)Nc1ccc(F)c(F)c1 [Compound 6f, 4,4’-(2,2’-(((Hexadecane-1,16-diylbis(1H-1,2,3-triazole-1,4-diyl))bis(methylene))bis(azanediyl))bis(2-oxoacetyl))bis(N-(3,4-difluorophenyl)-1,3,5-trimethyl-1H-pyrrole-2-carboxamide)] | > 100 | 0.018 ± 0.011 | 0.13 ± 0.06 | > 100 | > 100 | > 100 | times less potent than GLP-26 [2]: 2–3 times
Cc1cc(NC(=O)c2cccc(S(=O)(=O)N[C@H]3CCOC3)c2)ccc1F [JNJ-632] | – | – | – | – | – | – | Subunit binding energies −Δg (Cp149 dimers [10]): 15.8 kT; Rgw (mean radius of gyration, plateau) (Cp149 dimers [10]): 176 ± 0.5 Å; 〈N〉w∞ (mean aggregation number at equilibrium) (Cp149 dimers [10]): 150 ± 4; Associated timescale of Rgw (Cp149 dimers [10]): 100 ± 24 ms; Associated timescale of 〈N〉w (Cp149 dimers [10]): 273 ± 46 ms
Cc1c(C(=O)C(=O)NCc2cn(CCCCCCCCCCCCCCCCCCn3cc(CNC(=O)C(=O)c4c(C)c(C(=O)Nc5ccc(F)c(F)c5)n(C)c4C)nn3)nn2)c(C)n(C)c1C(=O)Nc1ccc(F)c(F)c1 [Compound 6g, 4,4’-(2,2’-(((Octadecane-1,18-diylbis(1H-1,2,3-triazole-1,4-diyl))bis(methylene))bis(azanediyl))bis(2-oxoacetyl))bis(N-(3,4-difluorophenyl)-1,3,5-trimethyl-1H-pyrrole-2-carboxamide)] | > 100 | 0.025 ± 0.024 | 0.38 ± 0.01 | > 100 | > 100 | > 100 | times less potent than GLP-26 [2]: 2–3 times
Cc1c(C(=O)C(=O)NCc2c[nH]nn2)c(C)n(C)c1C(=O)Nc1ccc(F)c(F)c1 [Compound 7, 4-(2-(((1H-1,2,3-triazol-4-yl)methyl)amino)-2-oxoacetyl)-N-(3,4-difluorophenyl)-1,3,5-trimethyl-1H-pyrrole-2-carboxamide] | – | – | – | – | – | – | CC50 [1]: > 100 µM; EC50 [2, 15]: 0.047 ± 0.042 µM; EC90 [2, 16]: 0.58 ± 0.03 µM; SI: Selectivity index ([2]; toxicity in HepG2 / activity in HepAD38): >2128; CC50 [3]: > 100 µM; CC50 [4]: 74 ± 14 µM; CC50 [5]: 67.8 ± 19.6 µM
Cc1c(C(=O)C(=O)NCc2cn(CCCCCCCCCCn3cc(CNC(=O)C(=O)c4c(C)c(C(=O)Nc5ccc(F)c(F)c5)n(C)c4C)nn3)nn2)c(C)n(C)c1C(=O)Nc1ccc(F)c(F)c1 [Compound 6c, 4,4’-(2,2’-(((Decane-1,10-diylbis(1H-1,2,3-triazole-1,4-diyl))bis(methylene))bis(azanediyl))bis (2-oxoacetyl))bis(N-(3,4-difluorophenyl)-1,3,5-trimethyl-1H-pyrrole-2-carboxamide)] | > 100 | 0.004 ± 0.001 | 0.14 ± 0.11 | > 100 | > 100 | > 100 | –
Cc1c(C(=O)C(=O)NCc2cn(CCCCCCCCCCCCn3cc(CNC(=O)C(=O)c4c(C)c(C(=O)Nc5ccc(F)c(F)c5)n(C)c4C)nn3)nn2)c(C)n(C)c1C(=O)Nc1ccc(F)c(F)c1 [Compound 6d, 4,4’-(2,2’-(((Dodecane-1,12-diylbis(1H-1,2,3-triazole-1,4-diyl))bis (methylene))bis(azanediyl))bis(2-oxoacetyl))bis(N-(3,4-difluorophenyl)-1,3,5-trimethyl-1H-pyrrole-2-carboxamide)] | > 100 | 0.0001 | 0.008 ± 0.001 | > 100 | 63.4 ± 40.6 | 42.8 ± 0.6 | times more potent than reference compound GLP-26 ([2]; HepAD38 EC50 vs GLP-26): 80 times
C#CCNC(=O)C(=O)c1c(C)c(C(=O)Nc2ccc(F)c(F)c2)n(C)c1C [GLP-26] | 30.5 ± 6.7 | 0.008 ± 0.001 | 0.07 ± 0.02 | > 100 | > 100 | > 100 | SAXS intensity at zero angle I(0) (Cp149 dimers [11]): 1.86 cm⁻¹; capsid-sized events (Cp149 dimers [12]): 27%; Radius (DLS, table) ([13]; 7.5 μM Cp149, 30 min, 1% DMSO control 24.6 ± 3.4): 53.0 ± 13.6 nM; PD (polydispersity) ([13]; 7.5 μM Cp149, 30 min, 1% DMSO control 32.3 ± 18.6): 26.8 ± 9.8%; average particle radius (DLS, text) ([13]; 1% DMSO control 24.6 nm): 53.0 nm; Subunit binding energies −Δg (Cp149 dimers [10]): 10.4 kT; Rgw (mean radius of gyration, plateau) (Cp149 dimers [10]): 180 Å and 180 ± 1Å; 〈N〉w∞ (mean aggregation number at equilibrium) (Cp149 dimers [10]): 190 and 190 ± 11; Associated timescale of Rgw (Cp149 dimers [10]): 116 ± 63 ms; Associated timescale of 〈N〉w (Cp149 dimers [10]): 487 ± 178 ms; larger objects with an ellipsoidal appearance (2D classification) (Cp149 dimers [14]): 17.5%; objects that appeared to be T = 3 capsids (2D classification) (Cp149 dimers [14]): 1.8%; objects very similar to T = 4 capsids (2D classification) (Cp149 dimers [14]): 81.3%
